Measurements reported in ChEMBL document CHEMBL1806417, “Antiproliferative activity and QSAR studies of a series of new 4-aminomethylidene derivatives of some pyrazol-5-ones” (Bioorg Med Chem Lett, 2011).
Active and inactive are the calls of the source. No cut-off for these calls is given here.

Experiments:
[1] = tested on: MDA-MB-361; assay: Antiproliferative activity against human MDA-MB-361 cells assessed as cell survival after 72 hrs by MTT assay; assay type: functional, cell-based; conditions: MDA-MB-361, 72 h
Method in brief: (§1)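 Monolayer cultures in RPMI-1640 with L-glutamine (3 mM), 10% heat-inactivated FBS, 25 mM Hepes, pH 7.2, and extra glucose (1.11 g/L), at 37°C and 5% CO2. Seeding was 7000 cells/well for MDA-MB-361 and 3000 cells/well for MDA-MB-453. After 24 h, five two-fold dilutions were added for 72 h. MTT readout (Ohno–Abe modification). IC50 was read from the survival-versus-concentration curve; mean ± SD of three independent experiments.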

[2] = tested on: MDA-MB-453; assay: Antiproliferative activity against human MDA-MB-453 cells assessed as cell survival after 72 hrs by MTT assay; assay type: functional, cell-based; conditions: MDA-MB-453, 72 h; method in brief: as §1
[3] = tested on: MS-1; assay: Antiangiogenic activity in mouse MS1 cells assessed as inhibition tube-like structure formation at 10 uM after 12 hrs by microscopy
[4] = tested on: MDA-MB-453; assay: Cell cycle arrest in human MDA-MB-453 cells assessed as accumulation at sub-G1 phase at 2 times IC50 after 24 hrs using propidium iodide staining by flow cytometry; assay type: functional, cell-based
Method in brief: (§2)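 Cells were seeded at 3 × 10⁵ per well and treated or left untreated for 24 h. They were trypsinized and fixed overnight in ice-cold 70% ethanol at -20°C, then washed in PBS. RNase was applied at 37°C for 30 min, followed by propidium iodide for at least 30 min. DNA content and cell-cycle distribution were measured by FACScan flow cytometry on at least 10,000 cells per sample.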

[5] = tested on: MS-1; assay: Antiangiogenic activity in mouse MS1 cells assessed as inhibition tube-like structure formation at 3 uM after 12 hrs by microscopy
[6] = tested on: MDA-MB-361; assay: Cell cycle arrest in human MDA-MB-361 cells assessed as accumulation at sub-G1 phase at 2 times IC50 after 24 hrs using propidium iodide staining by flow cytometry (Rvb =2.21 %); assay type: functional; method in brief: as §2
[7] = tested on: MDA-MB-361; assay: Cell cycle arrest in human MDA-MB-361 cells assessed as accumulation at G1 phase at 2 times IC50 after 24 hrs using propidium iodide staining by flow cytometry (Rvb =64.36 %); assay type: functional; method in brief: as §2
[8] = tested on: MDA-MB-361; assay: Cell cycle arrest in human MDA-MB-361 cells assessed as accumulation at S phase at 2 times IC50 after 24 hrs using propidium iodide staining by flow cytometry (Rvb =15.72 %); assay type: functional; method in brief: as §2
[9] = tested on: MDA-MB-361; assay: Cell cycle arrest in human MDA-MB-361 cells assessed as accumulation at G2/M phase at 2 times IC50 after 24 hrs using propidium iodide staining by flow cytometry (reference value: 14.15 %); assay type: functional; method in brief: as §2
[10] = tested on: MS-1; assay: Antiangiogenic activity in mouse MS1 cells assessed as inhibition tube-like structure formation at 3 uM after 12 hrs by microscopy; assay type: functional, cell-based
[11] = tested on: MS-1; assay: Antiangiogenic activity in mouse MS1 cells assessed as inhibition tube-like structure formation at 10 uM after 12 hrs by microscopy; assay type: functional, cell-based
[12] = tested on: MS-1; assay: Antiangiogenic activity in mouse MS1 cells assessed as inhibition tube-like structure formation at 30 uM after 12 hrs by microscopy; assay type: functional, cell-based

O=C1NN=C(c2ccccc2)/C1=C/Nc1cc(-c2ccccc2)[nH]n1
IC50 [1]: 42.7 µM | IC50 [2]: 11.5 µM | Activity [3]: inactive

O=C(O)[C@H](Cc1c[nH]c2ccccc12)N/C=C1\C(=O)N(c2ccccc2)N=C1c1ccccc1
IC50 [1]: 33.9 µM | IC50 [2]: 9.75 µM | Activity [4]: Active | Activity [3]: inactive

CCOC(=O)c1c[nH]nc1N/C=C1\C(=O)NN=C1c1ccccc1
IC50 [1]: 121 µM | IC50 [2]: 74.6 µM | Activity [5]: inactive

O=C1NN=C(c2ccccc2)/C1=C/Nc1cc(-c2ccco2)[nH]n1
IC50 [1]: 63.7 µM | IC50 [2]: 20.9 µM | Activity [3]: inactive

Cc1cc(N/C=C2\C(=O)N(c3ccccc3)N=C2c2ccccc2)n[nH]1
IC50 [1]: 9.98 µM | IC50 [2]: 10.2 µM | Activity [6]: 19.43% | Activity [7]: 46.79% | Activity [8]: 11.64% | Activity [9]: 14.12% | Activity [4]: Active | Activity [10]: Active

CSCC[C@H](N/C=C1\C(=O)N(c2ccccc2)N=C1c1ccccc1)C(=O)O
IC50 [1]: 12.5 µM | IC50 [2]: 9.43 µM | Activity [4]: Active | Activity [5]: inactive

O=C1/C(=C\Nc2cc[nH]n2)C(c2ccccc2)=NN1c1ccccc1
IC50 [1]: 51 µM | IC50 [2]: 34.7 µM | Activity [6]: 21.55% | Activity [7]: 47.94% | Activity [8]: 7.81% | Activity [9]: 15.58% | Activity [4]: Active | Activity [11]: Active

CCOC(=O)c1c[nH]nc1N/C=C1\C(=O)N(c2ccccc2)N=C1c1ccccc1
IC50 [1]: 24.7 µM | IC50 [2]: 19.4 µM | Activity [4]: Active | Activity [5]: inactive

O=C(O)[C@@H](Cc1ccccc1)N/C=C1\C(=O)N(c2ccccc2)N=C1c1ccccc1
IC50 [1]: 11.9 µM | IC50 [2]: 9.66 µM | Activity [4]: Active | Activity [5]: inactive

O=C(O)[C@H](Cc1ccccc1)N/C=C1\C(=O)N(c2ccccc2)N=C1c1ccccc1
IC50 [1]: 11.5 µM | IC50 [2]: 10.4 µM | Activity [4]: Active | Activity [10]: Active

O=C1/C(=C\Nc2cc(-c3ccco3)[nH]n2)C(c2ccccc2)=NN1c1ccccc1
IC50 [1]: 13.4 µM | IC50 [2]: 12.4 µM | Activity [6]: 21.95% | Activity [7]: 51.38% | Activity [8]: 7.33% | Activity [9]: 13.9% | Activity [4]: Active | Activity [10]: Active

O=C1/C(=C\Nc2cc(-c3ccccc3)[nH]n2)C(c2ccccc2)=NN1c1ccccc1
IC50 [1]: 12.2 µM | IC50 [2]: 8.75 µM | Activity [4]: Active | Activity [10]: Active

O=C1NN=C(c2ccccc2)/C1=C/N[C@@H](CO)C(=O)O
IC50 [1]: 105 µM | IC50 [2]: 23.7 µM | Activity [12]: Active

O=C1NN=C(c2ccccc2)/C1=C/N[C@@H](Cc1c[nH]cn1)C(=O)O
IC50 [1]: 113 µM | IC50 [2]: 73.9 µM | Activity [12]: Active

O=C(O)[C@H](CO)N/C=C1\C(=O)N(c2ccccc2)N=C1c1ccccc1
IC50 [1]: 52.8 µM | IC50 [2]: 49 µM | Activity [4]: Active | Activity [3]: inactive

O=C(O)[C@H](Cc1c[nH]cn1)N/C=C1\C(=O)N(c2ccccc2)N=C1c1ccccc1
IC50 [1]: 87.2 µM | IC50 [2]: 71.1 µM | Activity [4]: Active | Activity [12]: inactive

CSCC[C@H](N/C=C1\C(=O)NN=C1c1ccccc1)C(=O)O
IC50 [1]: 105 µM | IC50 [2]: 42.1 µM | Activity [12]: Active

O=C1NN=C(c2ccccc2)/C1=C/N[C@@H](Cc1c[nH]c2ccccc12)C(=O)O
IC50 [1]: 93.6 µM | IC50 [2]: 41.7 µM | Activity [12]: Active

CSC[C@H](N/C=C1\C(=O)N(c2ccccc2)N=C1c1ccccc1)C(=O)O
IC50 [1]: 14.2 µM | IC50 [2]: 9.46 µM | Activity [4]: Active | Activity [5]: inactive

O=C1NN=C(c2ccccc2)/C1=C/N[C@@H](Cc1ccccc1)C(=O)O
IC50 [1]: 67 µM | IC50 [2]: 94.8 µM | Activity [3]: inactive

Cc1cc(N/C=C2\C(=O)NN=C2c2ccccc2)n[nH]1
IC50 [1]: 96 µM | IC50 [2]: 93 µM | Activity [12]: Active

O=C(O)[C@H](Cc1ccc(O)cc1)N/C=C1\C(=O)N(c2ccccc2)N=C1c1ccccc1
IC50 [1]: 24.8 µM | IC50 [2]: 10.9 µM | Activity [4]: Active | Activity [5]: inactive

CSC[C@H](N/C=C1\C(=O)NN=C1c1ccccc1)C(=O)O
IC50 [1]: 97.4 µM | IC50 [2]: 105 µM | Activity [12]: Active

O=C1NN=C(c2ccccc2)/C1=C/N[C@@H](Cc1ccc(O)cc1)C(=O)O
IC50 [1]: 61.1 µM | IC50 [2]: 29.8 µM | Activity [3]: inactive

O=C1NN=C(c2ccccc2)/C1=C/Nc1cc[nH]n1
IC50 [1]: 95.3 µM | IC50 [2]: 74.9 µM | Activity [12]: inactive
